Experimental data from different studies.
Protocols differ between the studies behind these lines.
Target: Activin receptor type-1-like (ACVRL1, Homo sapiens, UniProt P37023)

Cc1cnn2ncc(-c3ccnc(N(C)C)n3)c2c1
remaining binding (binding; 1 µM): 91%

COc1cnc(Nc2cccc(S(N)(=O)=O)c2)nc1N1CCN(c2ccccc2)CC1
remaining binding (binding; competition with immobilised ligand; 1 µM): 98%

CCCCN(CCCC)C(=O)CN1C[C@@H](c2cc(OC)c3c(c2)OCO3)[C@H](C(=O)O)[C@H]1CC(C)(C)CCC
remaining binding (cell-free assay; competition with immobilised ligand; 1 µM): 99.4%

CN(c1nccc(-c2cnn3ncccc23)n1)C1CC1
remaining binding (binding; 1 µM): 76%

CCN1CCN(Cc2ccc(C(=O)Nc3ccc(C)c(Oc4ccc5c(c4)CC(=O)N5)c3)cc2C(F)(F)F)CC1
remaining binding (binding; competition with immobilised ligand; 1 µM): 100%

COc1ccnn2ncc(-c3ccnc(N(C)C)n3)c12
remaining binding (binding; 1 µM): 100%

CC(=O)N1CCC(c2ccc(C(=O)NC3=NCCN3)cc2C(F)(F)F)CC1
remaining binding (binding; competition with immobilised ligand; 1 µM): 100%

O=C(NCC1CCOCC1)c1n[nH]cc1NC(=O)c1c(F)cccc1F
remaining binding (binding; competition with immobilised ligand; 1 µM): 94%

Nc1ncc2c(n1)-c1c([nH]c3ccc(C#CC4CC4)cc13)CCCC2
remaining binding (binding; competition with immobilised ligand; 1 µM): 100%

C=CC(=O)N1CCC(C(=O)NCC(=O)N2CCN(c3nc(-c4cnc(N)nc4C(F)F)nc(N4CCOCC4)n3)CC2)CC1
remaining binding (binding; competition with immobilised ligand; 1 µM): 92%

O=C(c1ccc(Nc2ncc(Cl)c(-c3cc4ccccc4s3)n2)cc1)N1CCC(N2CCCC2)CC1
remaining binding (binding; competition with immobilised ligand; 1 µM): 100%

CC1CCCN1c1nccc(-c2cnn3ncccc23)n1 (stereo not shown)
remaining binding (binding; 1 µM): 89%

Cc1cc(C)c(-n2ccn3nc(-c4cccnc4)cc23)cc1NC(=O)c1cc(C#N)cc(S(F)(F)(F)(F)F)c1
remaining binding (binding; competition with immobilised ligand; 0.1 µM): 78.9%

FC(F)(F)Oc1cccc(-c2cnc3ccc(-c4ccncc4)nn23)c1
remaining binding (cell-free assay; competition with immobilised ligand; 5 µM): 85%

COc1ncc2cc3ccccc3nc2c1C#N
remaining binding (binding; competition with immobilised ligand; 5 µM): 93%

O=C(c1ccc(Nc2nccc(-c3cc4ccccc4s3)n2)cc1)N1CCC(N2CCCC2)CC1
remaining binding (binding; competition with immobilised ligand; 1 µM): 100%

CC1=C(C#N)[C@@H](c2ccc3[nH]nc(C)c3c2)C(C#N)=C(c2ccc(Cl)cc2)N1
remaining binding (binding; competition with immobilised ligand; 1 µM): 79%

C[C@@H]1CCN(c2nccc(-c3cnn4ncccc34)n2)C1
remaining binding (binding; 1 µM): 100%

CS(=O)(=O)c1cc(C2(NC(=O)c3cncc4c3cnn4-c3ccc(F)cc3)CC2)ccn1
remaining binding (cell-free assay; competition with immobilised ligand; 1 µM): 100%

N[C@@H]1CCN(c2nccc(-c3cnn4ncccc34)n2)C1
remaining binding (binding; 1 µM): 100%

O=C(NCCCN1CCOCC1)c1ccc(Nc2nccc(-c3cc4ccccc4s3)n2)cc1
remaining binding (binding; competition with immobilised ligand; 1 µM): 100%

FC(F)(F)c1ccc2c(c1)nc(-c1cccnc1)n2C1CC1
remaining binding (cell-free assay; competition with immobilised ligand; 1 µM): 100%
